Assay [1] addresses T1, DNA-binding transcriptional activator DevR/DosR (Mycobacterium tuberculosis, UniProt P9WMF9). The experiment in a line: Inhibition of Mycobacterium tuberculosis phosphorylated DevR binding to fdxA promoter DNA after 10 mins by EMSA. In a few lines: (§1)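 N-terminal GST-tagged DevR was phosphorylated with acetyl phosphate; DevR~P (1 μM final) was preincubated 10 min at 30 °C with or without compound. ~2 ng 32P end-labelled fdxA promoter PCR probe was added and incubated 30 min on ice in binding buffer. Complexes resolved by gel electrophoresis.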

The target in assay [2] is T1, DNA-binding transcriptional activator DevR/DosR. The experiment in a line: Inhibition of DevR region-dependent Rv3134c promoter activity in Mycobacterium tuberculosis H37Rv after 48 hrs by GFP reporter gene assay. The procedure, abridged: (§2)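 H37Rv carrying DevR-regulated promoter-gfp plasmids, grown in Dubos/Tween/ADC medium to OD595 ~0.4 and diluted to OD ~0.05. Exposed to 2-fold serial compound dilutions from DMSO stocks for 48 h at 37 °C. Fluorescence corrected for vector and compound background. Percent inhibition = [1 - RFUcompound/RFUDMSO] × 100; mean ± SD of three experiments, each in triplicate wells.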

In assay [3] the target is DNA-binding transcriptional activator DevR/DosR (Mycobacterium tuberculosis) (UniProt P9WMF9). Put plainly: Inhibition of Mycobacterium tuberculosis phosphorylated DevR binding to fdxA promoter DNA at 250 uM after 10 mins by EMSA. In a few lines: as §1
The target is the same in assay [4]. The experiment in a line: Inhibition of DevR region-dependent Rv3134c promoter activity in Mycobacterium tuberculosis H37Rv at 250 uM after 48 hrs by GFP reporter gene assay. In a few lines: as §2
For orientation: In a reporter assay the amount or activity of a reporter protein is the signal.

The test system of assay [5] is Mycobacterium tuberculosis. The experiment in a line: Inhibition of constitutive sigA promoter activity in Mycobacterium tuberculosis H37Rv. In kind it is functional, organism-based. The procedure, abridged: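 Strains carrying Rv3134c or sigA promoter-gfp were grown in 7H9/Tween/ADC to OD595 ~0.40. Washed twice with PBS, resuspended in PBS (starved) or medium, and diluted to OD595 ~0.02. 1 mL aliquots incubated; 200 μL samples taken weekly to measure GFP fluorescence.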

In assay [6] the target is DNA-binding transcriptional activator DevR/DosR (Mycobacterium tuberculosis) (UniProt P9WMF9). The experiment in a line: Inhibition of Mycobacterium tuberculosis phosphorylated DevR binding to fdxA promoter DNA at 500 uM after 10 mins by EMSA. In a few lines: as §1
Assay [7] deals with Mycobacterium tuberculosis. The experiment in a line: Antimycobacterial activity against 30 day old non-replicating dormant cultures of Mycobacterium tuberculosis H37Rv assessed as reduction of bacterial viability measured after 11 days by resazurin reduction assay. The format is functional, organism-based. The procedure, abridged: (§3)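 H37Rv grown in Dubos medium to OD595 ~0.4, diluted to OD595 0.003; 2 mL aliquots held static in sealed 4 mL tubes for 30 days until hypoxic. Compounds added to these dormant cultures for a further 11 days. Metronidazole and isoniazid were controls. Read by CFU plating of aliquots, then resazurin 0.02% plus Tween-80 20% injected, overnight incubation, resazurin reduction (HyRRA).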
Background: Resazurin is reduced to fluorescent resorufin, in cell work by metabolically active cells.

Assay [8] has as its system Mycobacterium tuberculosis. Put plainly: Antimycobacterial activity against 30 day old non-replicating dormant cultures of Mycobacterium tuberculosis H37Rv assessed as revival of bacterial viability exposed for 11 days measured after 30 days post exposure by resazurin reduction assay. The format is functional, organism-based. The procedure, abridged:
(§4)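 Hypoxic cultures were pelleted at 11000g at the end of exposure (30 days if compound was given on day 0, 41 days if given on day 30). Washed and resuspended in 4 mL 7H9 with 5% OADC and 0.1% Tween-80. Grown aerobically at 190 rpm, 37 °C. Aliquots taken every 5 days; recovery read by resazurin reduction and OD595, scored 1-40 with day 0 = 1.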

Assay [9] has as its target DNA-binding transcriptional activator DevR/DosR (Mycobacterium tuberculosis) (UniProt P9WMF9). Put plainly: Inhibition of Mycobacterium tuberculosis phosphorylated DevR binding to fdxA promoter DNA added before DevR phosphorylation by EMSA.
For assay [10] the target is unchanged. Put plainly: Inhibition of Mycobacterium tuberculosis phosphorylated DevR binding to fdxA promoter DNA added after DevR phosphorylation by EMSA.
The target of assay [11] is DNA-binding protein HupB (Mycobacterium tuberculosis (strain ATCC 25177 / H37Ra)) (UniProt A5U6Z7). The experiment in a line: Inhibition of Mycobacterium tuberculosis HupB binding to fdxA promoter DNA at 500 uM by EMSA. In a few lines: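 Purified HupB protein incubated with compound, then ~2 ng 32P-labelled fdxA promoter probe added for 30 min on ice in binding buffer. Complexes resolved by gel shift electrophoresis against positive and negative controls.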
For orientation: Mobility shift assays separate free from complexed probe on a gel.

The target in assay [12] is T1, DNA-binding transcriptional activator DevR/DosR. The experiment in a line: Inhibition of DevR region-dependent narK2 promoter activity in Mycobacterium tuberculosis H37Rv after 48 hrs by GFP reporter gene assay. The procedure, abridged: as §2
Assay [13] shares this target. Put plainly: Inhibition of DevR region-dependent hspX promoter activity in Mycobacterium tuberculosis H37Rv after 48 hrs by GFP reporter gene assay. In a few lines:
as §2

Assay [14] concerns Mycobacterium tuberculosis. Put plainly: Antimycobacterial activity against hypoxic dormant cultures of Mycobacterium tuberculosis H37Rv assessed as reduction of bacterial viability at 131 ug/mL administered on day 0 into hypoxic tubes measured after 30 days by resazurin reduction assay. The format is functional. The procedure, abridged: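 H37Rv in Dubos medium at OD595 0.003; 2 mL aliquots in sealed 4 mL tubes held static, compound injected on day 0. Incubated until methylene blue decolorized (anaerobiosis, ~30 days). CFU plating of aliquots, then resazurin 0.02% and Tween-80 20% injected, overnight incubation, viability by resazurin reduction (HyRRA). DMSO control matched.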

Assay [15] relates to Mycobacterium tuberculosis. Put plainly: Antimycobacterial activity against 30 day old non-replicating dormant cultures of Mycobacterium tuberculosis H37Rv assessed as reduction of bacterial viability at 131 ug/mL measured after 11 days by resazurin reduction assay. The format is functional, organism-based. The procedure, abridged: as §3
Assay [16] deals with Mycobacterium tuberculosis. The experiment in a line: Antimycobacterial activity against hypoxic dormant cultures of Mycobacterium tuberculosis H37Rv assessed as revival of bacterial viability at 131 ug/mL administered on day 0 into hypoxic tubes measured after 30 days under hypoxic conditions by resazurin reduction assay. In kind it is functional, organism-based. In a few lines: as §4

In assay [17] the test system is Mycobacterium tuberculosis. Put plainly: Antimycobacterial activity against 30 day old non-replicating dormant cultures of Mycobacterium tuberculosis H37Rv assessed as revival of bacterial viability at 131 ug/mL exposed for 11 days measured after 30 days post exposure by resazurin reduction assay. The format is functional, organism-based. In a few lines:
as §4

For assay [18], the system named is Mycobacterium tuberculosis. The experiment in a line: Antimycobacterial activity against aerobic Mycobacterium tuberculosis H37Rv by resazurin reduction based REMA assay. The format is functional, organism-based. The procedure, abridged:
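Aerobic H37Rv exposed to compounds in triplicate cultures for 7 days. Then 0.02% resazurin and 20% Tween-80 added; after 48 h, blue-to-pink colour change read, with fluorescence at excitation 530 nm, emission 590 nm.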

The subject of assay [19] is Mycobacterium tuberculosis. Put plainly: Antimycobacterial activity against nutrient starvation-induced dormant Mycobacterium tuberculosis H37Rv expressing Rv3134c/sigA promoter driven GFP reporter genes. In kind it is functional, organism-based.

As usually defined, the IC50 is the midpoint of a concentration-inhibition curve. For orientation: inhibition means the share of the control response that was lost under treatment. A low value points to a response near the control.

Calls of active or inactive are those of the source. The calls are words filed in the database; no cut-off is given here.

T1 sequence (P9WMF9 whole entry): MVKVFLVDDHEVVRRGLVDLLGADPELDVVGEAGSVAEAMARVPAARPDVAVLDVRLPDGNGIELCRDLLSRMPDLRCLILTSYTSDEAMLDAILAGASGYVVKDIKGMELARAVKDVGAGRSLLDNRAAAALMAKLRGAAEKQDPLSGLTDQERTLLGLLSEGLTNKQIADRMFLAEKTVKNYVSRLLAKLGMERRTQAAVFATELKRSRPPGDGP
DNA-binding transcriptional activator DevR/DosR (Mycobacterium tuberculosis), sequence (P9WMF9 whole entry): as above
DNA-binding protein HupB (Mycobacterium tuberculosis (strain ATCC 25177 / H37Ra)), sequence (A5U6Z7 whole entry): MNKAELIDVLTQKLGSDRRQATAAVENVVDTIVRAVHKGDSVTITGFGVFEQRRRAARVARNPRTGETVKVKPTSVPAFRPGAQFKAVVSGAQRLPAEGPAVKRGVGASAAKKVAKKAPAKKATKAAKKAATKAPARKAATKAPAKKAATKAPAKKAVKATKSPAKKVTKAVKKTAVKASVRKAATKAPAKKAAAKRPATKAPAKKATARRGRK

In the case of `O=C(NCc1ccccc1)c1ccccc1NS(=O)(=O)c1ccc2c(c1)OCCO2`, the IC50 result in assay [1] and in [2] was “Not Active” throughout.
As to `COc1cc(Br)cc(/C=C2/SC(Nc3cccc(C(=O)O)c3)=NC2=O)c1O`, the IC50 result in [1] and in assay [2] was “Not Active” in each case.
For the compound `COc1cc(NC(=O)CCc2ccc(OCc3ccc(Cl)cc3)c(OC)c2)c(OC)cc1Cl`, the IC50 in [1] (read-out: IC50 (converted)) is 295 µM; in assay [2] (read-out: IC50 (converted)) it was 249 µM. Moreover, the result in assay [3] and in assay [5] was Active. In assay [4], this compound yielded an inhibition of 50%.
On to `COc1cc(C(=O)NCC(=O)NN)cc(OC)c1OC`, for which the IC50 entry in assay [1] and in [2] was “Not Active” each time.
`C=CCc1cc(/C=C2\NC(=O)N(c3ccccc3F)C2=O)cc(OCC)c1O`: the IC50 was 259 µM in assay [1] (read-out: IC50 (converted)) and 311 µM in assay [2] (read-out: IC50 (converted)). Also, the inhibition worked out at 100% in assay [6] and 30% in [4]. Moreover, the result in assay [5] was Active.
`Nc1nc2c(nc(Br)n2[C@H]2O[C@H](CO)[C@@H](O)[C@@H]2O)c(=O)[nH]1`: the IC50 result in assay [1] and in assay [2] was “Not Active” in each case.
As to `Cc1ncc([N+](=O)[O-])n1CCO`, the outcome in assay [7] and in [8] was Active.
`NNC(=O)c1ccncc1`: the outcome in [7] and in assay [8] was inactive.
For `O=c1[nH]cc(/N=C/c2cc([N+](=O)[O-])ccc2O)c(=O)[nH]1`, the IC50 result in [1] and in [2] was “Not Active” in each case.
On to `COc1cc(NC(=O)c2ccc(-c3cc4ccccc4oc3=O)cc2)ccc1NC(=O)c1ccccc1Cl`, for which the IC50 is below 49.9 µM in assay [1] (read-out: IC50 (converted)), 125 µM in assay [2] (read-out: IC50 (converted)), below 125 µM in assay [12] and below 125 µM in assay [13]. Besides, the result in assay [3], in [9], in [10] and in assay [16] was Active. Besides, the outcome in assay [11], in [5], in [15], in assay [17], in [18] and in assay [19] was inactive. Moreover, the inhibition in [4] stood at 50%. Further, in assay [14], the Activity is listed as above 99%.
For `Cc1cc(=O)[nH]c2sc(C(=O)c3ccc(Br)cc3)c(N)c12`, the half-inhibitory concentration (IC50) entry in assay [1] and in [2] was “Not Active” each time.
As for `COC(=O)c1ccc(Cl)c(NC(=O)c2ccc(CN3CCOCC3)cc2)c1`, the IC50 entry in assay [1] and in [2] was “Not Active” in each case.
As to `COc1cc(NC(=O)c2cc3ccccc3o2)ccc1NC(=O)c1ccccc1Cl`, the figures for the IC50 in assay [1] (read-out: IC50 (converted)) and in assay [2] (read-out: IC50 (converted)) were 200 µM and 300 µM, respectively. Moreover, the result in [3] and in [5] was Active. The compound also displayed an inhibition in assay [4] of 30%.

The record behind these values is ChEMBL document CHEMBL1154621, “Structure-based design of DevR inhibitor active against nonreplicating Mycobacterium tuberculosis” (J Med Chem, 2009).
